{"source": "ChEMBL document CHEMBL1131133", "about": "“A novel class of adenosine A3 receptor ligands. 1. 3-(2-Pyridinyl)isoquinoline derivatives” (J Med Chem, 1998)", "key": {"[1]": {"target": "T1, Adenosine receptor A1 (Rattus norvegicus) (UniProt P25099)", "T1 sequence (whole entry)": "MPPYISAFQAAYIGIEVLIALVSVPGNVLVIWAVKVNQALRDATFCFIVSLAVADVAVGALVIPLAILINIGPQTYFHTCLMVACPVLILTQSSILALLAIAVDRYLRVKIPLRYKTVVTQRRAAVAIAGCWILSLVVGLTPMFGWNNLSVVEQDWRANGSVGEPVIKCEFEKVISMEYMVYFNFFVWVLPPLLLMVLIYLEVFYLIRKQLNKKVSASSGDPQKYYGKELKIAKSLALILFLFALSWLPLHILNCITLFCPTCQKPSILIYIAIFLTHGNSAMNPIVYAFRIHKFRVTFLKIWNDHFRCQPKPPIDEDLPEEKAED", "test": "Displacement of specific [3H]DPCPX binding at rat cortical membrane (Adenosine A1 receptor) at concentration of […].", "method_in_brief": "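A1 binding used rat cortical membranes and [3H]DPCPX. Percentage displacement of specific binding was measured at one fixed test-compound concentration (n = 2-3).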"}, "[2]": {"target": "Adenosine receptor A2a (Rattus norvegicus) (UniProt P30543)", "sequence (P30543 whole entry)": "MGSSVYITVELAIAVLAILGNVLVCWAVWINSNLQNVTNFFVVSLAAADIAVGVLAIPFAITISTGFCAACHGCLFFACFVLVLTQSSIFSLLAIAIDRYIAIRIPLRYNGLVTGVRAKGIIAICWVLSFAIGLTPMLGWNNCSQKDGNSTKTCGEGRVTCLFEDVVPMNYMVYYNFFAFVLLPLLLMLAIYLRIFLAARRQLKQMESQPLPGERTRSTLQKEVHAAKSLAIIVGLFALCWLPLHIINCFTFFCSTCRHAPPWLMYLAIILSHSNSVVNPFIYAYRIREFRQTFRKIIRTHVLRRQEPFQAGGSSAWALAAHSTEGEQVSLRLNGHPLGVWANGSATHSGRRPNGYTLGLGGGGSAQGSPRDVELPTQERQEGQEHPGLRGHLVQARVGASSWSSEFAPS", "test": "Displacement of specific [3H]CGS-21680 binding in rat striatal membrane (Adenosine A2A receptor) at concentration of […].", "assay_type": "cell membranes", "conditions": "Striatum", "method_in_brief": "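A2A binding used rat striatal membranes and [3H]CGS 21680. Percentage displacement of specific binding was measured at one fixed test-compound concentration (n = 2-3).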"}, "[3]": {"target": "T2, Adenosine receptor A3 (Homo sapiens, UniProt P0DMS8)", "T2 sequence (P0DMS8 whole entry)": "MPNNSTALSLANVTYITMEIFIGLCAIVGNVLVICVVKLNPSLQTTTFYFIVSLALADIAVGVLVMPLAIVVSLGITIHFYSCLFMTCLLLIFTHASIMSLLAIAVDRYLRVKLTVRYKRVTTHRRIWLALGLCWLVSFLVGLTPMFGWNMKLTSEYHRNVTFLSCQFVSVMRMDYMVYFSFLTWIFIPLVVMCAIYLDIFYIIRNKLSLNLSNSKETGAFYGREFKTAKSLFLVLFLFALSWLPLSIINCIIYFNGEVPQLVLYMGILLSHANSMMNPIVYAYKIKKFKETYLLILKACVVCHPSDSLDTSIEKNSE", "test": "Displacement of specific [125I]AB-MECA binding at human adenosine A3 receptor expressed in HEK 293 cells.", "assay_type": "cell-based, HEK293"}, "[4]": {"target": "T3, Adenosine receptor A3 (Homo sapiens) (UniProt P0DMS8)", "T3 sequence (whole entry)": "T2 sequence (P0DMS8 whole entry)", "test": "Displacement of [125I]AB-MECA from human adenosine A3 receptor expressed in HEK 293 cells at […]", "assay_type": "cell-based", "conditions": "HEK293", "method_in_brief": "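Membranes from HEK 293 cells stably expressing the human A3 receptor were incubated with [125I]AB-MECA. Percentage displacement of specific binding was measured at a single test-compound concentration (n = 2-3).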"}, "[5]": {"target": "T2, Adenosine receptor A3", "test": "biochemical"}}, "data": [{"smiles": "Cc1cccc(C)c1C(=O)N(C(=O)c1c(C)cccc1C)c1nc(-c2ccccn2)cc2ccccc12", "values": [{"measurement": "Displacement", "setting": "[1]", "result": 0, "unit": "%"}, {"measurement": "Displacement", "setting": "[2]", "result": 0, "unit": "%"}]}, {"smiles": "CC(C(=O)c1ccccc1)c1nc(-c2ccccn2)cc2ccccc12", "note": "(stereo unspecified)", "values": [{"measurement": "Displacement", "setting": "[2]", "result": 5, "unit": "%"}]}, {"smiles": "N=C(Nc1nc(-c2ccccn2)cc2ccccc12)c1ccc(Cl)c(Cl)c1", "values": [{"measurement": "Displacement", "setting": "[1]", "result": 21, "unit": "%"}, {"measurement": "Displacement", "setting": "[2]", "result": 2, "unit": "%"}]}, {"smiles": "N=C(Nc1nc(-c2ccccn2)cc2ccccc12)c1ccc(Cl)cc1", "values": [{"measurement": "Displacement", "setting": "[1]", "result": 20, "unit": "%"}, {"measurement": "Displacement", "setting": "[2]", "result": 7, "unit": "%"}]}, {"smiles": "Cc1cccc(C(=N)Nc2nc(-c3ccccn3)cc3ccccc23)c1", "values": [{"measurement": "Displacement", "setting": "[1]", "result": 43, "unit": "%"}, {"measurement": "Displacement", "setting": "[2]", "result": 0, "unit": "%"}]}, {"smiles": "CC(=O)N(C(C)=O)c1nc(-c2ccccn2)cc2ccccc12", "values": [{"measurement": "Displacement", "setting": "[1]", "result": 34, "unit": "%"}, {"measurement": "Displacement", "setting": "[2]", "result": 18, "unit": "%"}]}, {"smiles": "COC(=O)C1=C2C=CN(C)C=C2c2nc(-c3ccccc3)nn2C1", "values": [{"measurement": "Ki", "setting": "[3]", "result": 0.172, "unit": "µM"}]}, {"smiles": "COc1cccc(C(=N)Nc2nc(-c3ccccn3)cc3ccccc23)c1", "values": [{"measurement": "Displacement", "setting": "[1]", "result": 43, "unit": "%"}, {"measurement": "Displacement", "setting": "[2]", "result": 0, "unit": "%"}]}, {"smiles": "N=C(Nc1nc(-c2ccccn2)cc2ccccc12)c1cccc(Cl)c1", "values": [{"measurement": "Displacement", "setting": "[1]", "result": 49, "unit": "%"}, {"measurement": "Displacement", "setting": "[2]", "result": 14, "unit": "%"}]}, {"smiles": "c1ccc(-c2nc(-c3ccccn3)cc3ccccc23)cc1", "values": [{"measurement": "Displacement", "setting": "[2]", "result": 31, "unit": "%"}]}, {"smiles": "CS(=O)(=O)c1nc(-c2ccccn2)cc2ccccc12", "values": [{"measurement": "Displacement", "setting": "[2]", "result": 54, "unit": "%"}]}, {"smiles": "N=C(Nc1nc(-c2ccccn2)cc2ccccc12)c1ccccc1", "values": [{"measurement": "Displacement", "setting": "[1]", "result": 34, "unit": "%"}]}, {"smiles": "N=CNc1nc(-c2ccccn2)cc2ccccc12", "values": [{"measurement": "Displacement", "setting": "[1]", "result": 47, "unit": "%"}]}, {"smiles": "Oc1nc(-c2ccccn2)cc2ccccc12", "values": [{"measurement": "Displacement", "setting": "[2]", "result": 35, "unit": "%"}]}, {"smiles": "CCc1nc(-c2ccccn2)cc2ccccc12", "values": [{"measurement": "Displacement", "setting": "[1]", "result": 30, "unit": "%"}, {"measurement": "Displacement", "setting": "[2]", "result": 25, "unit": "%"}]}, {"smiles": "CSc1nc(-c2ccccn2)cc2ccccc12", "values": [{"measurement": "Displacement", "setting": "[2]", "result": 7, "unit": "%"}]}, {"smiles": "COc1ccc(C(=N)Nc2nc(-c3ccccn3)cc3ccccc23)cc1", "values": [{"measurement": "Displacement", "setting": "[1]", "result": 18, "unit": "%"}, {"measurement": "Displacement", "setting": "[2]", "result": 5, "unit": "%"}]}, {"smiles": "Nc1nc(-c2ccccn2)cc2ccccc12", "values": [{"measurement": "Displacement", "setting": "[1]", "result": 19, "unit": "%"}, {"measurement": "Displacement", "setting": "[4]", "result": 17, "unit": "%"}, {"measurement": "Displacement", "setting": "[2]", "result": 28, "unit": "%"}]}, {"smiles": "COc1nc(-c2ccccn2)cc2ccccc12", "values": [{"measurement": "Displacement", "setting": "[2]", "result": 19, "unit": "%"}]}, {"smiles": "Clc1nc(-c2ccccn2)cc2ccccc12", "values": [{"measurement": "Displacement", "setting": "[1]", "result": 43, "unit": "%"}, {"measurement": "Displacement", "setting": "[2]", "result": 29, "unit": "%"}]}, {"smiles": "Nc1nc2ccc(Cl)cc2c2nc(-c3ccco3)nn12", "note": "[CGS-15943]", "values": [{"measurement": "Ki", "setting": "[3]", "result": 0.143, "unit": "µM"}, {"measurement": "Ki", "setting": "[5]", "result": 0.0079, "unit": "µM"}]}, {"smiles": "Cc1ccc(C(=N)Nc2nc(-c3ccccn3)cc3ccccc23)cc1", "values": [{"measurement": "Displacement", "setting": "[1]", "result": 12, "unit": "%"}, {"measurement": "Displacement", "setting": "[2]", "result": 34, "unit": "%"}]}]}
